Measured values reported in ChEMBL document CHEMBL3745639, “Structure-activity relationships for lipoprotein lipase agonists that lower plasma triglycerides in vivo” (Eur J Med Chem, 2015).
Activity calls are given as the source filed them. Unless noted, no cut-off for these calls is given here.

What was measured:
[1] = target: T1, Lipoprotein lipase (Bos taurus) (UniProt P11151); assay: Induction of bovine LPL stabilization using intralipid as substrate at 12.5 uM preincubated for 10 mins with human recombinant ANGPTL4 followed by substrate addition measured after 45 mins relative to control
T1 sequence (whole entry): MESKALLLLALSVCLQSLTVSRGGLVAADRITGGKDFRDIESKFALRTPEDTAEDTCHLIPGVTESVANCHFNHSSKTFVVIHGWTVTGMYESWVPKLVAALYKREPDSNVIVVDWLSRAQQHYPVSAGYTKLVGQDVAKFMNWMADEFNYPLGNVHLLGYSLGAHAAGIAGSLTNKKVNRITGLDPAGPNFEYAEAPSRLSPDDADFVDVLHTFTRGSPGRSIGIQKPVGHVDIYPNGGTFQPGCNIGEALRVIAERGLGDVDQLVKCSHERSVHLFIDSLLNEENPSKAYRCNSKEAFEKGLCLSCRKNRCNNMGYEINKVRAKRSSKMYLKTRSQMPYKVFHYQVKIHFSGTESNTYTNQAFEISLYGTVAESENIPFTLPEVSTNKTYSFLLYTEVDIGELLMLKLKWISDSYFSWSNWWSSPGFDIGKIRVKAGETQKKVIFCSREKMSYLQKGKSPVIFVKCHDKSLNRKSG
Summary of the method: (§1)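 Compound in DMSO in buffer (50 mM potassium phosphate pH 7.4, 0.15 M NaCl, 0.01% Triton X-100), with human ANGPTL4 N-terminal fragment (aa 26-184, 75 nM final) and bovine LPL (15 nM final). Preincubated 10 min at 25 °C with shaking. Stopped after 45 min with 2.5% Triton X-100, and NEFA measured enzymatically. Activity normalised between DMSO+LPL+ANGPTL4 (0%) and DMSO+LPL (100%).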

[2] = target: T1, Lipoprotein lipase (Bos taurus); assay: Induction of bovine LPL stabilization using intralipid as substrate at 3.12 uM preincubated for 10 mins with human recombinant ANGPTL4 followed by substrate addition measured after 45 mins relative to control; summary of the method: as §1
[3] = target: T1, Lipoprotein lipase (Bos taurus); assay: Induction of bovine LPL stabilization using intralipid as substrate at 25 uM preincubated for 10 mins with human recombinant ANGPTL4 followed by substrate addition measured after 45 mins relative to control; summary of the method: as §1
[4] = target: T1, Lipoprotein lipase (Bos taurus); assay: Induction of bovine LPL stabilization using intralipid as substrate at 6.25 uM preincubated for 10 mins with human recombinant ANGPTL4 followed by substrate addition measured after 45 mins relative to control; summary of the method: as §1

Row | Activity [1] | Activity [2] | Activity [3] | Activity [4] | SMILES
1 | 71% | inactive | 53.1% | 55.6% | CC(C)c1ccc(NC(=O)c2cc(N3C(=O)c4ccc(C(=O)O)cc4C3=O)ccc2N2CCCCC2)cc1
2 | inactive | inactive | inactive | inactive | COc1ccc(N2C(=O)c3ccc(C(=O)O)cc3C2=O)cc1C(=O)Nc1ccc(C)cc1
3 | inactive | inactive | 13.5% | inactive | Cc1ccc(NC(=O)c2cccc(N3C(=O)c4ccc(C(=O)O)cc4C3=O)c2N2CCCCC2)cc1
4 | 55.1% | inactive | 36.3% | inactive | Cc1ccc(NC(=O)c2cc(N3CCCCC3)ccc2N2C(=O)c3ccc(C(=O)O)cc3C2=O)cc1
5 | 38.6% | inactive | 56.6% | inactive | Cc1cccc(NC(=O)c2cc(N3C(=O)c4ccc(C(=O)O)cc4C3=O)ccc2N2CCCCC2)c1
6 | inactive | inactive | 57% | inactive | O=C(O)c1ccc2c(c1)C(=O)N(c1ccc(N3CCCCC3)c(C(=O)Nc3ccccc3)c1)C2=O
7 | 73% | inactive | 69.8% | 66.8% | Cc1ccc(NC(=O)c2cc(N3C(=O)c4ccc(C(=O)O)cc4C3=O)ccc2N2CCCCC2)cc1Cl
8 | 53.3% | inactive | 72.1% | inactive | Cc1ccc(NC(=O)c2cc(N3C(=O)c4ccc(C(=O)O)cc4C3=O)ccc2N2CCCCC2)cc1F
9 | 80.1% | inactive | 94.4% | 57.2% | Cc1ccc(NC(=O)c2cc(N3C(=O)c4ccc(C(=O)O)cc4C3=O)ccc2Nc2ccccc2)cc1
10 | inactive | inactive | inactive | inactive | O=C(O)c1ccc2c(c1)C(=O)N(c1ccc(NCc3cccnc3)c(C(=O)NCc3cccnc3)c1)C2=O
11 | inactive | inactive | inactive | inactive | Cc1ccc(NC(=O)c2cc(N3C(=O)c4ccc(C(=O)O)cc4C3=O)ccc2Cl)cc1
12 | inactive | inactive | 49.5% | inactive | CCN(CC)c1ccc(N2C(=O)c3ccc(C(=O)O)cc3C2=O)cc1C(=O)Nc1ccc(C)cc1
13 | inactive | inactive | inactive | inactive | O=C(O)c1ccc2c(c1)C(=O)N(c1ccc(N3CCCCC3)c(C(=O)NCc3ccccc3)c1)C2=O
14 | inactive | inactive | inactive | inactive | Cc1ccc(NC(=O)c2cc(N3C(=O)c4ccccc4C3=O)ccc2N2CCCCC2)cc1
15 | inactive | inactive | inactive | inactive | O=C(O)c1ccc2c(c1)C(=O)N(c1ccc(Cl)c(C(=O)NCc3cccnc3)c1)C2=O
16 | 47.1% | inactive | 67.2% | 60.6% | CCCCCCNc1ccc(N2C(=O)c3ccc(C(=O)O)cc3C2=O)cc1C(=O)Nc1ccc(C)cc1
17 | inactive | inactive | inactive | inactive | Cc1ccc(NC(=O)c2cc(-n3cc4ccccc4n3)ccc2N2CCCCC2)cc1
18 | inactive | inactive | inactive | inactive | COCCNc1ccc(N2C(=O)c3ccc(C(=O)O)cc3C2=O)cc1C(=O)Nc1ccc(C)cc1
19 | inactive | inactive | inactive | inactive | Cc1ccc(NC(=O)c2cc(N3C(=O)c4ccc(Br)cc4C3=O)ccc2N2CCCCC2)cc1
20 | inactive | inactive | 14.1% | inactive | Cc1ccc(NC(=O)c2ccc(N3C(=O)c4ccc(C(=O)O)cc4C3=O)cc2N2CCCCC2)cc1
21 | inactive | inactive | 43.8% | inactive | COc1ccc(NC(=O)c2cc(N3C(=O)c4ccc(C(=O)O)cc4C3=O)ccc2N2CCCCC2)cc1
22 | inactive | inactive | inactive | inactive | Cc1ccc(NC(=O)c2cc(N3C(=O)c4ccc(C(=O)O)cc4C3=O)ccc2N2CCN(C)CC2)cc1
23 | 59.1% | inactive | 52.5% | 44.1% | CC(C)c1ccc(NC(=O)c2cc(N3C(=O)c4ccc(C(=O)O)cc4C3=O)ccc2Nc2ccccc2)cc1
24 | inactive | inactive | inactive | inactive | Cc1ccc(NC(=O)c2cc(N3C(=O)c4cccc(C(=O)O)c4C3=O)ccc2N2CCCCC2)cc1

Further lines, the molecule ahead of its results:

Row | SMILES | Activity [1] | Activity [2] | Activity [3] | Activity [4]
25 | O=C(O)c1ccc2c(c1)C(=O)N(c1ccccc1)C2=O | inactive | inactive | inactive | inactive
26 | CCCNc1ccc(N2C(=O)c3ccc(C(=O)O)cc3C2=O)cc1C(=O)Nc1ccc(C)cc1 | 6.2% | inactive | 39.7% | inactive
27 | Cc1ccc(NC(=O)c2cc(N3C(=O)c4ccc(C(=O)O)cc4C3=O)ccc2N2CCOCC2)cc1 | inactive | inactive | inactive | inactive
28 | Cc1ccc(NC(=O)c2cc(Cl)cc(N3C(=O)c4ccc(C(=O)O)cc4C3=O)c2)cc1 | inactive | inactive | inactive | inactive
29 | Cc1ccc(NC(=O)c2cc(N3C(=O)c4ccc(C(N)=O)cc4C3=O)ccc2N2CCCCC2)cc1 | inactive | inactive | 3.5% | inactive
30 | Cc1ccc(NC(=O)c2cccc(N3CCCCC3)c2N2C(=O)c3ccc(C(=O)O)cc3C2=O)cc1 | inactive | inactive | 7.3% | inactive
31 | Cc1ccc(NC(=O)c2cc(N3CCCCC3)cc(N3C(=O)c4ccc(C(=O)O)cc4C3=O)c2)cc1 | inactive | inactive | 32.6% | inactive
32 | O=C(O)c1ccc2c(c1)C(=O)N(c1ccc(Nc3ccccc3)c(C(=O)Nc3ccccc3-c3ccccc3)c1)C2=O | 61.5% | inactive | 73.8% | 45%
33 | CCCCCCNC(=O)c1cc(N2C(=O)c3ccc(C(=O)O)cc3C2=O)ccc1NCCCCCC | 31.8% | 4% | 67.8% | 19.3%
34 | COCCOCCOc1ccc(N2C(=O)c3ccc(C(=O)O)cc3C2=O)cc1C(=O)Nc1ccc(C)cc1 | inactive | inactive | inactive | inactive
35 | CCc1cccc(NC(=O)c2cc(N3C(=O)c4ccc(C(=O)O)cc4C3=O)ccc2N2CCCCC2)c1 | 63.4% | inactive | 71% | 9.2%
36 | CCc1ccc(NC(=O)c2cc(N3C(=O)c4ccc(C(=O)O)cc4C3=O)ccc2Nc2ccccc2)cc1 | 60.3% | inactive | 60% | 37.6%
37 | Cc1ccc(NC(=O)c2cc(N3C(=O)c4ccc(C(=O)O)cc4C3=O)ccc2N2CCCCC2)cc1C(F)(F)F | 42.2% | inactive | 65.8% | 19.4%
38 | Cc1ccc(NC(=O)c2cc(Nc3ccc(C)cc3)cc(N3C(=O)c4ccc(C(=O)O)cc4C3=O)c2)cc1 | 7% | inactive | 24.6% | 5%
39 | O=C(O)c1ccc2c(c1)C(=O)N(c1ccc(N3CCCCC3)c(C(=O)NCc3cccnc3)c1)C2=O | inactive | inactive | inactive | inactive
40 | Cc1ccc(NC(=O)c2cc(N3C(=O)c4ccc(N)cc4C3=O)ccc2N2CCCCC2)cc1 | inactive | inactive | 11.4% | inactive
